The source made the active and inactive calls.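 The calls were made as follows, unless noted: active = viability loss from added drug above about 55%, and viability with drug at most 40%, in both replicates (limit read from the data, passing the limit was not always enough); inconclusive = both conditions met in only one replicate; inactive = neither replicate meets both conditions.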
Tests used:
[1] = reducers of endogenous Her2 protein level, primary screen, SKBR3 breast tumor cells, AlphaScreen, ATP viability (AID 461;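 active = Her2 level under about 52% in both replicate screens, with viability over 70% of control, limit read from the data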;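 as to Her2 level: lower value means less Her2 protein in the cells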;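 as to viability: percent of carrier control wells set as 100% viability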); conditions: 18-24 h, measured here: SKBR3 viability, ATP luminescence, at 10 µM
[2] = molecular target: Receptor tyrosine-protein kinase erbB-2 (Homo sapiens) (UniProt P04626); test: as above; conditions: 18-24 h, at 10 µM, stronger effect = lower value
[3] = SK-BR-3 cell growth inhibitors, pilot screen, 24 h, human (AID 572;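 active = viability at or below 10% of carrier control in both of two separate runs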;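 also: compound exposure lasted between 18 and 24 h rather than exactly 24 h; 100% = carrier-treated control wells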); conditions: SK-BR-3 viability, CellTiter-Glo luminescence, at 10 µM, stronger effect = lower value
[4] = HUVEC growth inhibition – cell-based, human, primary screen (AID 575;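 active = viability at or below 30% in both replicate assays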;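 also: 100% = median of untreated cell wells with 0.1% DMSO on each plate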); conditions: HUVEC proliferation, CellTiter-Glo luminescence, 72 h; at 10 µM; stronger effect = lower value
Summary of the method: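 Test system: primary human umbilical vein endothelial cells; medium: endothelial basal medium with 2% FBS plus growth supplements; dosing: 10 µM compound only; times: 72 h treatment at 37 °C; signal: CTG luminescence; read-out: % viability relative to median vehicle-well signal on each plate; control set: vehicle and MePR control wells; plate: 384-well, collagen-coated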

[5] = growth inhibitors of H69AR lung tumor, primary screen, human, duplicate replicates (AID 580;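 active = viability at or under a set limit in both replicates, limit being median viability minus 3 SD, cut at about 48% in these data, passing the limit was not always enough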;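 also: 100% = mean luminescence of untreated wells and 0% = no signal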); conditions: H69AR lung tumor cells viability, ATP luminescence, 72 h; at 10 µM; stronger effect = lower value
[6] = reversal of MRP1-mediated doxorubicin resistance, pilot screen, H69AR cells, doxorubicin co-treatment (AID 601); conditions: CellTiter-Glo, 72 h, at 10 µM; for differential viability (reversal): stronger effect = higher value
[7] = 384-well plate pilot, post-Golgi transport modulator project, inhibition of yeast transport mutant growth (AID 636; in the data active = inhibition above about 31%); conditions: absorbance 615 nm, about 18 h, stronger effect = higher value
[8] = growth suppression of yeast trafficking mutant, preliminary HTS, modulators of trafficking downstream of Golgi apparatus project, 1536-format plate, OD 615 nm (AID 637; in the data active = inhibition above about 30%); conditions: yeast transport mutant growth, absorbance 615 nm, 18 h; stronger effect = higher value
[9] = H69AR cells + 2 uM doxorubicin, measured here: viability with 2 uM doxorubicin, stronger effect = lower value
[10] = H69AR cells, compound alone cytotoxicity

Receptor tyrosine-protein kinase erbB-2 (Homo sapiens), sequence (P04626 whole entry, looked up): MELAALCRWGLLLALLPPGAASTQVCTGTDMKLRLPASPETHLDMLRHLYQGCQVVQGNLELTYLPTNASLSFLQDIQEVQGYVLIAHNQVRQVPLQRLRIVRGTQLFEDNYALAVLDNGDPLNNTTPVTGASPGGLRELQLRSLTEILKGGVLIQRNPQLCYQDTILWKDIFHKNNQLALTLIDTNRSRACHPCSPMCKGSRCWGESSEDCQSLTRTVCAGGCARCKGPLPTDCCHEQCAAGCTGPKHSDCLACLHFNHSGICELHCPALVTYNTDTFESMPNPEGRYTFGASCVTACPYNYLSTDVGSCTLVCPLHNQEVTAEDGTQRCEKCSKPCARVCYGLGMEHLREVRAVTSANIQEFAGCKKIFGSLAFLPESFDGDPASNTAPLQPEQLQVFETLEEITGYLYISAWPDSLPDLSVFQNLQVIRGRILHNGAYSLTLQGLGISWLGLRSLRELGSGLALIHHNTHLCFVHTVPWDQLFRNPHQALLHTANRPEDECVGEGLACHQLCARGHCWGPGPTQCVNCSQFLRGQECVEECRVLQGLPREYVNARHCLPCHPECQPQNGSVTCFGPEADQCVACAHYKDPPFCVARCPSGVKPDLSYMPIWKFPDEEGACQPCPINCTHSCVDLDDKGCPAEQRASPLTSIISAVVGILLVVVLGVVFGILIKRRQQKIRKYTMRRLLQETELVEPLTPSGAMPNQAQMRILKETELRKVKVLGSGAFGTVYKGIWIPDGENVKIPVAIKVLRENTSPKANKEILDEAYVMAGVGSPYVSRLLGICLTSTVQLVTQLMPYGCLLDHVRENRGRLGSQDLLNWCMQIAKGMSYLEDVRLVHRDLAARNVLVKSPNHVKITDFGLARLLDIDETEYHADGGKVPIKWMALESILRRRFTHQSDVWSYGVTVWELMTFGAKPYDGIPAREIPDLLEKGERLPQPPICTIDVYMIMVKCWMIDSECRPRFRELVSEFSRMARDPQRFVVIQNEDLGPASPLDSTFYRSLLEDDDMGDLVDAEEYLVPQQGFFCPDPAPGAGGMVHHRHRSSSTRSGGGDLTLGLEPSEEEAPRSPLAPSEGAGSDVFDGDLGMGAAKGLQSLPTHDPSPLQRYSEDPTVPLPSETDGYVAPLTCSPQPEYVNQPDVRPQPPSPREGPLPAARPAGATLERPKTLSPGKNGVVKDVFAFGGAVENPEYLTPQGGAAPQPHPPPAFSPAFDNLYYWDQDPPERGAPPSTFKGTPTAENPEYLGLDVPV

SMILES | viability [1] [%] | Her2 level [2] | viability [3] | viability [4] | viability [5] | differential viability (reversal) ([6]; H69AR cells + 2 uM doxorubicin) | viability [6, 9] [%] | viability [6, 10] [%] | inhibition [7] | inhibition [8]
CC(C)(C)OC(=O)N1CCCC1C(=O)N1CCc2ccccc21 (stereo not given) | 95.5 | 86% (inactive) | 95.5% (inactive) | 94.9% (inactive) | 84.9% (inactive) | -4.58% (inactive) | 89.4 | 84.9 | 1.17% (inactive) | -3.81% (inactive)
COc1ccc(OC)c(-c2nnc(SCC(=O)NC3CCCCC3)o2)c1 | 93.5 | 99.5% (inactive) | 93.5% (inactive) | 96.2% (inactive) | 98.5% (inactive) | 6.21% (inactive) | 92.2 | 98.5 | 0% (inactive) | -13.4% (inactive)
C=C(C)Cn1c(N2CCN(CC)CC2)nc2c1c(=O)[nH]c(=O)n2C | 99.5 | 99.5% (inactive) | 99.5% (inactive) | 80% (inactive) | 85.7% (inactive) | -1.74% (inactive) | 87.5 | 85.7 | -1.07% (inactive) | 6.39% (inactive)
COc1ccccc1C(=O)N1CCNC(=O)C1CC(=O)Nc1ccc(Cl)cc1 (stereo not given) | 97.5 | 89.5% (inactive) | 97.5% (inactive) | 99.6% (inactive) | 95.5% (inactive) | -2.83% (inactive) | 98.3 | 95.5 | 1.71% (inactive) | -2.74% (inactive)
Cc1cc(C(=O)CSCc2nnc3n(CCC(C)C)c(=O)c4ccccc4n23)c(C)n1C | 99.5 | 84% (inactive) | 99.5% (inactive) | 84.2% (inactive) | 67.3% (inactive) | 0.59% (inactive) | 66.8 | 67.3 | -1.84% (inactive) | -0.73% (inactive)
CC(C)=CC/C=C1\CCC(C(=O)O)C(C(=O)O)C1 (stereo not given) | 114 | 104% (inactive) | 114% (inactive) | 91.6% (inactive) | 104% (inactive) | 20.5% (inactive) | 83.2 | 104 | -6.13% (inactive) | -0.48% (inactive)
O=C(OCC(=O)N1CCCC1)c1cncc(Br)c1 | 106 | 90% (inactive) | 106% (inactive) | 106% (inactive) | 102% (inactive) | 15.6% (inactive) | 86.4 | 102 | -7.57% (inactive) | 5.33% (inactive)
CCC(=O)/C=C1\Sc2ccc(OC)cc2N1CCO | 120 | 98% (inactive) | 120% (inactive) | 98.6% (inactive) | 87.8% (inactive) | 2.07% (inactive) | 85.7 | 87.8 | -4.21% (inactive) | -4.68% (inactive)
S=C(c1ccc(-c2cc(Cl)ccc2Cl)o1)N1CCOCC1 | 80.5 | 85% (inactive) | 80.5% (inactive) | 86.4% (inactive) | 98.5% (inactive) | -8.1% (inactive) | 107 | 98.5 | -0.4% (inactive) | 5.16% (inactive)
O=C(NCc1ccccn1)Nc1ccc2c(c1)OCO2 | 100 | 102% (inactive) | 100% (inactive) | 78.7% (inactive) | 92.4% (inactive) | 4.97% (inactive) | 87.4 | 92.4 | -2.37% (inactive) | -0.95% (inactive)
CCc1nc(N)c(C#N)c(-c2ccc(OC)c(OC)c2)c1C | 98.5 | 93% (inactive) | 98.5% (inactive) | 91.4% (inactive) | 87.2% (inactive) | 9.15% (inactive) | 78.1 | 87.2 | -6.93% (inactive) | 3.33% (inactive)
O=C(Nc1ccc2c(c1)OCO2)c1nn(-c2ccccc2)c(=O)c2ccccc12 | 108 | 81% (inactive) | 108% (inactive) | 72.8% (inactive) | 74.7% (inactive) | -4.67% (inactive) | 79.4 | 74.7 | -1.43% (inactive) | 1.75% (inactive)
COc1nc(N2CCOCC2)nc(-n2cccc2)n1 | 94.5 | 86.5% (inactive) | 94.5% (inactive) | 90.6% (inactive) | 87.4% (inactive) | 13.8% (inactive) | 73.6 | 87.4 | -4.08% (inactive) | -5.09% (inactive)
O=C(O)c1cccc(NS(=O)(=O)c2ccc3nnn(O)c3c2)c1 | 123 | 87% (inactive) | 123% (inactive) | 94.9% (inactive) | 102% (inactive) | 3.63% (inactive) | 98 | 102 | -4.27% (inactive) | 5.71% (inactive)
CC(=O)Nc1ccc(S(=O)(=O)N2CCN(C(C)CCc3ccccc3)CC2)cc1 (stereo not given) | 74 | 98.5% (inactive) | 74% (inactive) | 97.8% (inactive) | 96.6% (inactive) | 5.17% (inactive) | 91.4 | 96.6 | -4.8% (inactive) | -1.29% (inactive)
CN(Cc1cccs1)CC(O)COCc1ccco1 (stereo not given) | 107 | 91.5% (inactive) | 107% (inactive) | 109% (inactive) | 90.5% (inactive) | -3.35% (inactive) | 93.9 | 90.5 | -3.92% (inactive) | 2.22% (inactive)

From PubChem BioAssay
